Values joined by “and” are separate entries in the source; they are usually repeats but may differ in a detail not shown here. Identical values can stand only once.
Key:
U2OS = test: Multiplex assay against U2OS; assay type: toxicity, cell-based; details: human, number of replicates 2
Outline: (§1)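 With compound added, live cells were imaged on a CQ1 microscope at 37°C and 5% CO2; staining with Hoechst33342, BioTracker Green Microtubule Cytoskeleton Dye, MitoTracker Red and Annexin V Alexa Fluor 680 had been done at seeding. The CellPathfinder machine-learning gating scheme split cells into Hoechst high-intensity objects or normal cells, normal cells into healthy, pyknosed or fragmented nuclei, and pyknosed cells into mitotic or apoptotic. The tubulin, mitochondrial-mass and membrane-permeability phenotypes are per cents of healthy-nucleus cells.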

Fibroblast = test: Multiplex assay against human fibroblast; assay type: toxicity, cell-based; details: number of replicates 2; outline: as §1
[1] = 24 h, 1 µM, compound concentration 1 uM
[2] = 24 h, 10 µM, compound concentration 10 uM
[3] = 48 h, 1 µM, compound concentration 1 uM
[4] = 48 h, 10 µM, compound concentration 10 uM
[5] = 12 h, 1 µM, compound concentration 1 uM
[6] = 12 h, 10 µM, compound concentration 10 uM

SMILES: CN(C)C/C=C/C(=O)Nc1ccc(C(=O)Nc2cccc(Nc3ncc(Cl)c(-c4c[nH]c5ccccc45)n3)c2)cc1
- Population Tubulin-Different-Phenotype (%) (U2OS; [1]): 100% and 77%
- Population Apoptotic (%) (U2OS; [2]): 92% and 98%
- Population Fragmented Nuclei (%) (U2OS; [2]): 21% and 11%
- Population Healthy Nuclei (%) (U2OS; [2]): 18% and 31%
- Population Hoechst High Intensity Objects (%) (U2OS; [2]): 0% and 1%
- Population Membrane Permeable-Phenotype (%) (U2OS; [2]): 46% and 27%
- Population Mitochondria Different-Phenotype (%) (U2OS; [2]): 23% and 31%
- Population Mitotic Cells (%) (U2OS; [2]): 7% and 1%
- Population Normal (%) (U2OS; [2]): 100% and 98%
- Population Pyknosed Nuclei (%) (U2OS; [2]): 59% and 57%
- Population Tubulin-Different-Phenotype (%) (U2OS; [2]): 61% and 54%
- Population Apoptotic (%) (U2OS; [3]): 84% and 96%
- Population Fragmented Nuclei (%) (U2OS; [3]): 17% and 10%
- Population Healthy Nuclei (%) (U2OS; [3]): 14% and 18%
- Population Hoechst High Intensity Objects (%) (U2OS; [3]): 0% and 2%
- Population Membrane Permeable-Phenotype (%) (U2OS; [3]): 50% and 44%
- Population Mitochondria Different-Phenotype (%) (U2OS; [3]): 50% and 48%
- Population Normal (%) (U2OS; [3]): 100% and 97%
- Population Pyknosed Nuclei (%) (U2OS; [3]): 67% and 70%
- Population Tubulin-Different-Phenotype (%) (U2OS; [3]): 100% and 88%
- Population Apoptotic (%) (U2OS; [4]): 99% and 95%
- Population Fragmented Nuclei (%) (U2OS; [4]): 7% and 19%
- Population Hoechst High Intensity Objects (%) (U2OS; [4]): 3% and 0%
- Population Mitochondria Different-Phenotype (%) (U2OS; [4]): 67% and 100%
- Population Mitotic Cells (%) (U2OS; [4]): 0% and 4%
- Population Normal (%) (U2OS; [4]): 96% and 100%
- Population Pyknosed Nuclei (%) (U2OS; [4]): 79% and 78%
- Population Tubulin-Different-Phenotype (%) (U2OS; [4]): 89% and 100%
- Population Apoptotic (%) (Fibroblast; [5]): 47% and 41%
- Population Fragmented Nuclei (%) (Fibroblast; [5]): 6% and 9%
- Population Healthy Nuclei (%) (Fibroblast; [5]): 61% and 63%
- Population Hoechst High Intensity Objects (%) (Fibroblast; [5]): 0%
- Population Membrane Permeable-Phenotype (%) (Fibroblast; [5]): 6%
- Population Mitochondria Different-Phenotype (%) (Fibroblast; [5]): 9% and 8%
- Population Mitotic Cells (%) (Fibroblast; [5]): 52% and 58%
- Population Normal (%) (Fibroblast; [5]): 99%
- Population Pyknosed Nuclei (%) (Fibroblast; [5]): 32% and 26%
- Population Tubulin-Different-Phenotype (%) (Fibroblast; [5]): 29% and 25%
- Total Cell Count (Fibroblast; [5]): 144 and 155
- Population Apoptotic (%) (Fibroblast; [6]): 50% and 66%
- Population Fragmented Nuclei (%) (Fibroblast; [6]): 21% and 12%
- Population Healthy Nuclei (%) (Fibroblast; [6]): 41% and 42%
- Population Hoechst High Intensity Objects (%) (Fibroblast; [6]): 0%
- Population Membrane Permeable-Phenotype (%) (Fibroblast; [6]): 21% and 22%
- Population Mitochondria Different-Phenotype (%) (Fibroblast; [6]): 10% and 4%
- Population Mitotic Cells (%) (Fibroblast; [6]): 50% and 33%
- Population Normal (%) (Fibroblast; [6]): 99%
- Population Pyknosed Nuclei (%) (Fibroblast; [6]): 36% and 44%
- Population Tubulin-Different-Phenotype (%) (Fibroblast; [6]): 77% and 63%
- Total Cell Count (Fibroblast; [6]): 180 and 169
- Population Apoptotic (%) (Fibroblast; [1]): 62% and 51%
- Population Fragmented Nuclei (%) (Fibroblast; [1]): 12% and 10%
- Population Healthy Nuclei (%) (Fibroblast; [1]): 54% and 55%
- Population Hoechst High Intensity Objects (%) (Fibroblast; [1]): 0%
- Population Membrane Permeable-Phenotype (%) (Fibroblast; [1]): 13% and 5%
- Population Mitochondria Different-Phenotype (%) (Fibroblast; [1]): 12% and 11%
- Population Mitotic Cells (%) (Fibroblast; [1]): 37% and 48%
- Population Normal (%) (Fibroblast; [1]): 100%
- Population Pyknosed Nuclei (%) (Fibroblast; [1]): 32% and 35%
- Population Tubulin-Different-Phenotype (%) (Fibroblast; [1]): 37% and 33%
- Total Cell Count (Fibroblast; [1]): 132 and 140
- Population Apoptotic (%) (Fibroblast; [2]): 79% and 84%
- Population Fragmented Nuclei (%) (Fibroblast; [2]): 12% and 22%
- Population Healthy Nuclei (%) (Fibroblast; [2]): 31%
- Population Hoechst High Intensity Objects (%) (Fibroblast; [2]): 1% and 0%
- Population Membrane Permeable-Phenotype (%) (Fibroblast; [2]): 23% and 16%
- Population Mitotic Cells (%) (Fibroblast; [2]): 20% and 15%
- Population Normal (%) (Fibroblast; [2]): 98% and 99%
- Population Pyknosed Nuclei (%) (Fibroblast; [2]): 55% and 46%
- Population Tubulin-Different-Phenotype (%) (Fibroblast; [2]): 50% and 74%
- Total Cell Count (Fibroblast; [2]): 167 and 178
- Population Apoptotic (%) (Fibroblast; [3]): 72% and 74%
- Population Fragmented Nuclei (%) (Fibroblast; [3]): 15%
- Population Healthy Nuclei (%) (Fibroblast; [3]): 55% and 50%
- Population Hoechst High Intensity Objects (%) (Fibroblast; [3]): 0%
- Population Membrane Permeable-Phenotype (%) (Fibroblast; [3]): 11% and 5%
- Population Mitochondria Different-Phenotype (%) (Fibroblast; [3]): 7% and 8%
- Population Mitotic Cells (%) (Fibroblast; [3]): 27% and 25%
- Population Normal (%) (Fibroblast; [3]): 100%
- Population Pyknosed Nuclei (%) (Fibroblast; [3]): 29% and 34%
- Population Tubulin-Different-Phenotype (%) (Fibroblast; [3]): 39% and 26%
- Total Cell Count (Fibroblast; [3]): 124 and 149
- Population Apoptotic (%) (Fibroblast; [4]): 93%
- Population Fragmented Nuclei (%) (Fibroblast; [4]): 32% and 24%
- Population Healthy Nuclei (%) (Fibroblast; [4]): 20% and 19%
- Population Hoechst High Intensity Objects (%) (Fibroblast; [4]): 2% and 0%
- Population Membrane Permeable-Phenotype (%) (Fibroblast; [4]): 25% and 18%
- Population Mitochondria Different-Phenotype (%) (Fibroblast; [4]): 6% and 5%
- Population Mitotic Cells (%) (Fibroblast; [4]): 6%
- Population Normal (%) (Fibroblast; [4]): 97% and 99%
- Population Pyknosed Nuclei (%) (Fibroblast; [4]): 46% and 56%
- Population Tubulin-Different-Phenotype (%) (Fibroblast; [4]): 65% and 68%
- Total Cell Count (Fibroblast; [4]): 220 and 196

Source: ChEMBL document CHEMBL5303300, “EUbOPEN Chemogenomics Library - Multiplex” (2023)
